Variants at the floor of the assay were thinned out.
B1: tRNA (parent)
chain: GUUCCGUUGGCGUAAUGGUAACGCGUCUCCCUCCUAAGGAGAAGACUGCGGGUUCGAGUCCCGUACGGAACG

Variants of: B1
Test: yeast fitness relative to wild type (ratio to wild type); higher = fitter; tRNA-Arg(CCU), competitive growth, 37 C, YPD
How it was run: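 For this measurement, the tRNA-Arg(CCU) gene was varied by chemical synthesis at a 3% per-site mutation rate across 69 sites, and each variant was placed at the native genomic locus in Saccharomyces cerevisiae. The pooled strains went through a 24-hour competition in YPD at 37°C in six parallel replicates, with amplicons from start and end populations read by 100-nucleotide paired-end sequencing. Darwinian fitness relative to wild type followed from the change in each genotype's frequency. Genotypes needed ≥ 100 starting reads, and estimates < 0.5 were set to 0.5.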
Variant GUUGCGUUACCGUAAUGGUAACGCGUCUACCUCCUAAGGAGAAGACUGCGGGCUCGAGUCCUGUACGGAACG [C4G G9A G10C C29A U53C C62U] has a yeast fitness of at most 0.5. Work on GUUGCAUUGCCGUAAUGGAAACGGGUCUCCCUCCUAAGGAGAGGACUGCGGGUUCGAGUCGCGUACGGAUCG [C4G G6A G10C U19A C24G A43G C61G A70U] yielded a yeast fitness of at most 0.5. For GUUGCCUUGGCGUAAUGGUAACGCGUCUCCCUCCUAAGGAGAAGACUGCGGGUUCGAGUCCCGUACGGAACG [C4G G6C], the yeast fitness was 0.657. GUUGCGUUGACGUAAUGGUAACGCGUCUCCCUCCUAAGGACAAGACUGCGGGUUCGAGUCCGGUACGGAACG [C4G G10A G41C C62G] gave a yeast fitness of 0.572. In the case of GUUGCGUUGACGUAAUGGUAACGCGUCUCCCUCCUAAGGAGCAGACUGCGGGUGCGAGUCCCGUACGGAACG [C4G G10A A42C U54G], the yeast fitness is reported as at most 0.5. In the case of GUUGCCUGGGCGUAAUAGUAACACGUCUCCCUCCUAAGGAGAAGAGUGCGGGUUCGAGUACCGUACGGAACG [C4G G6C U8G G17A G23A C46G C60A], the yeast fitness is reported as 0.567. GUUGCGUUAGCGUAAUGCUAACGCGUCUCCUUCCUAAGGAGAAGACGGCGGGUUCGAGUCCCGUACGGAACG [C4G G9A G18C C31U U47G] showed a yeast fitness of at most 0.5. With GUUGCGUUGGCGUAAUGGUAACGCGUCUCCCUCCUAAGGAGAAGACUGCGGGUUCGAGUCGCCUACGGAGCG [C4G C61G G63C A70G] the yeast fitness was 0.516. GUUGCAUUGGCGUAAUGGUAACGUGUCUCCCUCCUAAGGUGAAGACUGCGGGUUCGAGUCCCGUCCGGUACG [C4G G6A C24U A40U A65C A69U] showed a yeast fitness of 0.815. With GUUGCGUUAGCGUAAUGGUAACGCGUCUCCCUCCUAAGAAGAAGACUGCGGGUUCGAGUCCCGUUCGGUACG [C4G G9A G39A A65U A69U] the yeast fitness was at most 0.5. In the case of GUUGCAUUGGCGUAAUGGUAACGCGUCUCCCUCCUAAGGAGAAGAUUGCGGGUUCGAGUCCCGUACGGCACG [C4G G6A C46U A69C], the yeast fitness is reported as 0.536. In the case of GUUGCGUUAGCGUAAUGGUAACGCGUCCCCCUCCUAAGAAGAAGACUGCGGGUUCGAGUCCCGUACGGAACG [C4G G9A U28C G39A], the yeast fitness is reported as at most 0.5. In the case of GUUGCGUUGACGUAAUGGUAACGCGUCUCGCUCCUAAGGAGAGGACUGCGGGUUCGAGUCCCGUACGGAACG [C4G G10A C30G A43G], the yeast fitness is reported as 0.659. Variant GUUGCGUUGCGGUAAUGGUAACGCGUCUCCCUCCUAUGGAGAGGACUGCGGGUUCGAGUCCCGUACGGAACG [C4G G10C C11G A37U A43G] has a yeast fitness of at most 0.5. GUUGCGUUGGCGUAAUGGUAACGCGUCUCCCUCCUAAGGAGAAGACUGCGGGUUCGAGUCCAGUAUGGAACG [C4G C62A C66U] showed a yeast fitness of 0.704. Variant GUUGCGUUGACGUAAUGGUAAGGCGUCUCCCUCCUAAGGAGAAGACUGCGGGUUAGAGUCCCGUACGGAACG [C4G G10A C22G C55A] has a yeast fitness of 0.555. Work on GUUGCAUUGGCGUAAUGGUACCGCGUCUCCCUCCUAAGGAGAAGACUGCGGGUUCGAGUCCCGUACGGAACG [C4G G6A A21C] yielded a yeast fitness of 0.701. GUUGCGUUGGCGUAAUGGUAACGCGUCUCCCUCCUAAGGAGAAGACUGCGGGUUCGAGUGUCGUACGGAACG [C4G C60G C61U] showed a yeast fitness of at most 0.5. For GUUGCGUUGCCGUAAUGGUAACGUGUCUCCCUCUUUAGGAGAAGAAUGCGGGUUCGAGUCCCGUACGGAACG [C4G G10C C24U C34U A36U C46A], the yeast fitness was at most 0.5. For GUUGCCUUGGCGUAAUGGUAACGCGUCUGCCUCCUAAGGAGAAGACUGCGGGUUCGAGUCCCCUACGGAACG [C4G G6C C29G G63C], the yeast fitness was at most 0.5. Variant GUUGCGUUCGCGUAAUGGUAAAGCGUCUCCCUCCUAAGGAGAAGACUGCGGGUUCGAGUCCCGUACGGUACG [C4G G9C C22A A69U] has a yeast fitness of 0.525. GUUGCGUUACCGUAAUGGUAACGCGUCUACCUCCUAAGGAGAAGACUGCUGGUUCGAGGCCCGUACGGUACG [C4G G9A G10C C29A G50U U59G A69U] gave a yeast fitness of at most 0.5. Work on GUUGCGUUAGCGUAAUGGUACAGCGUCUCCCUCCUAAGGAGAAGACUGCGGGUUCGAGUCCCGUAUGGAACG [C4G G9A A21C C22A C66U] yielded a yeast fitness of 0.559. In the case of GUUGCAUUGGCGUAAUGGUAACACGUCUCCCUCCUAAGGAGAGGACUGCGGGUUCGAGUCCCGUACGGUGCG [C4G G6A G23A A43G A69U A70G], the yeast fitness is reported as at most 0.5. In the case of GUUGCAUUGGCGUAAUGGUACCGCGUCUCCCUCCUAAGGAGAAGACUGCGGGAACGAGUCCCGUACGGAACG [C4G G6A A21C U53A U54A], the yeast fitness is reported as at most 0.5. GUUGCAUUGGCGUAAUGGUAACACGUCUCCCUCCUAAGGAGAGGACUGCGGGUUUGAGUCCCGUACGGAACG [C4G G6A G23A A43G C55U] showed a yeast fitness of at most 0.5. In the case of GUUGCAUUGGUGUAAUGGUAACGCGUCUACCUCCUAAGGAGAAGACUGCGGGUUCGAGUCCCAUACGGAGCG [C4G G6A C11U C29A G63A A70G], the yeast fitness is reported as at most 0.5. Work on GUUGCGUUCGCGUAAUGGUAACGCGUCUCCCUGCUAAGGAGAAGACUGCGGGUUCGAGUCCCGUAUGGAACG [C4G G9C C33G C66U] yielded a yeast fitness of 0.72. GUUGCGUUCGCGUAAUGGUAACGCGUCUCCCUCCUAAGGAAAAGACUGCGGGUUUGAGACCCGUACGGAUCG [C4G G9C G41A C55U U59A A70U] gave a yeast fitness of 0.545. With GUUGCGUUGGCGUAAUGGUAACGCGUCUCCCUCCUAAGGAGAAGACUGCGGGUUCGAGUUCCCUACGAAACG [C4G C60U G63C G68A] the yeast fitness was at most 0.5. GUUGCCUUGGCGUAAUGGUAACGCGUCUCCCUCCUAAGGUGAAGGCUGCGGGUUAGAGUCCCGUACGGAACG [C4G G6C A40U A45G C55A] showed a yeast fitness of at most 0.5. GUUGCGUUCGCGUAAUGGUAAAGCGUCUCCCUCCUAAGGAGAAGACUGCGGGUUCGAGUCCCGUACGGACCG [C4G G9C C22A A70C] showed a yeast fitness of at most 0.5. GUUGCGUUGCCCUAAUGGUACCGCGUCUCCCUCCUAAGGAGAAGACUCCGGGUUCGGGUCCCGUACGGAACG [C4G G10C G12C A21C G48C A57G] showed a yeast fitness of 0.527. With GUUGCGUUCGCGUAAUGGUAACGCGUCUCCCUCCCAAGGAAAAGACUGCGGGUUUGAGACCCGUACGGAUCG [C4G G9C U35C G41A C55U U59A A70U] the yeast fitness was at most 0.5. Work on GUUGCAUUGGCGUAAUGGUAACACGUCUCCCUCCUAAGGAGAGGACUGCGGGUUCGAGUCCCGUACGGAACG [C4G G6A G23A A43G] yielded a yeast fitness of at most 0.5. For GUUGCCUUGGCGUAAUGGUAACGCGUCUCACUCCUAAGGAGAAGACUGCGGGUUCGAGUCCCGUACGGAACG [C4G G6C C30A], the yeast fitness was at most 0.5. With GUUGCGUUCGCGUAAUGGUAAAGCGUCUCCCUCCUAAGGAGAAGACUGCGGGUUCGAGUCCCGUACGUAACG [C4G G9C C22A G68U] the yeast fitness was at most 0.5. For GUUGCGUUAGCGUAAUGGUACAGCGUCUCCCUCCUAAGGAGAAGACUGCGGGUUCGAGUCCCGUACGGAACG [C4G G9A A21C C22A], the yeast fitness was at most 0.5.

— the RNAGym collection of RNA variant scans (doi:10.1126/science.aae0568)
